Consider 37 variants from the RNAGym collection of RNA variant scans (doi:10.1126/science.aae0568).

This sample holds only a part of the variants without activity.

The chains are these.
B1: tRNA (parent)
chain: GUUCCGUUGGCGUAAUGGUAACGCGUCUCCCUCCUAAGGAGAAGACUGCGGGUUCGAGUCCCGUACGGAACG

Variants of B1 are the subject of the series. The series is described as follows: yeast fitness relative to wild type (ratio to wild type); higher = fitter; tRNA-Arg(CCU), competitive growth, 37 C, YPD. The essentials:
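Genotype frequency changes were the basis for Darwinian fitness relative to wild type. The frequencies came from 100-nucleotide paired-end sequencing of gene amplicons from the start population and each end population of pooled yeast strains with tRNA-Arg(CCU) gene variants at the native locus. Competition ran in YPD at 37°C for 24 hours in six replicates, genotypes needed ≥ 100 starting reads, and estimates < 0.5 were set to 0.5.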
Take GAUCCGUUGGCGUAAUGGUAACGGGUCUCCUUGCUAAGGAGCUGACUGCGGGUUCGAGUCCCGUUCGGAACG [U2A C24G C31U C33G A42C A43U A65U]: the yeast fitness was at most 0.5.

Consider GAUCCGUUGGCGUAAUGGUAACGCGUCUCCCUCCUAAGGAGAAGAUUGCGGGUUCGAGUCCCGUGCGGAACG [U2A C46U A65G], for which the yeast fitness amounted to 0.592. Turning to GAUCCGUUGGCGUAAUGGUAACGGGUCUCCCUCCUACGGAGAAGACUGCGGGUUCGAGUCCCGUAUGGAACG [U2A C24G A37C C66U], the yeast fitness was at most 0.5. As for GAUCCGUUCGCGUAAGGGUAACGCGUCUCCCGCCUAAGGAGAAGACUGCGGAUUCGAGUCCCCUACGGAACG [U2A G9C U16G U32G G52A G63C], the yeast fitness was at most 0.5. For the variant GAUCCGUUGGCGUAAUGGUAACGCGUCUCCCUAUUAAGGAGAAGACUGCGGGUUCAAGUCCCGUACGGAACG [U2A C33A C34U G56A], the yeast fitness was 0.542.

With GAUCCGUUGGCGUAAUGGUAACGGGUCUCCCUCCUACGGAGAAGACUGCGGGUUCCAGUCCCGUACGGAACG [U2A C24G A37C G56C], the yeast fitness was at most 0.5. For GAUCCGUUGGCGUAAUGGUAACGCGUCUCCCUCCUAAGGAGAAGACUGCGGGUUAGAGUCCCGUACGGAACG [U2A C55A], the yeast fitness was 0.714. Regarding GAUCCGUUGGCGUAAUGGUAACGCGUCUCCCUCCUAAGGAGAAGACUGCGGGUUUGAGUCCCGUACGGAACG [U2A C55U], the yeast fitness was found to be 0.661. Take GAUCCGUUGGUGUAAUAGUAACGCGUCUCCCUCCUAAGGAGAAGACUGCGGGUUCGAGUCCCGGACGGAACG [U2A C11U G17A U64G]: the yeast fitness is at most 0.5. With GAUCCGUUGGCGUAAUGGUAACGCGUCUACCUCCUAAGGAGAAGACUGCGGGUUCGAGUCCCGUACGGAACG [U2A C29A], the yeast fitness came out at 0.625. As for GAUCCCCUGGCGUAUUGGUAACGCGUCUCCCUCCCAAGGAAAAGACUGCGGGUUCGAGUACCGUUCGGGACG [U2A G6C U7C A15U U35C G41A C60A A65U A69G], the yeast fitness was at most 0.5. For the variant GAUCCGUUGGCGUAAUGGUAACGCGUCUGCCUCAUAAGGAGAAGACUGCGGGUUCGAGUGCCGUACGGAACG [U2A C29G C34A C60G], the yeast fitness was at most 0.5. Take GAUCCCCUGGCAUAAUGGUAACGCGUCUCACUCCUAAGGAGAAAACUGCGGGUUCGAGUCCCGUAAGGAACG [U2A G6C U7C G12A C30A G44A C66A]: the yeast fitness is at most 0.5. With GAUCCGUUCGCGUAAUGGUAACGCGUCUCCCUCCUAAGGAGAAGACUGCAGGUUCGAGUCCCGAACGGAACG [U2A G9C G50A U64A], the yeast fitness was at most 0.5. For the variant GAUCCGUUGGCGUAAUGGUAACGCGUCUCCCUCCUAAGGAGAAGACUGUGGGUUCGAGUCCUGUACGGAACG [U2A C49U C62U], the yeast fitness came out at 0.522.

With GAUCCGUUGGCGUAAUGGUAACGCGUCUCCCUCUUAAGGAGAAGACUACGGGUUCGAGUUCCGUACGGAACG [U2A C34U G48A C60U], the yeast fitness was 0.602. For GAUCCCUUGGCGUAAUGGUAACGCGUCUACCUCCUAAGGAGAAGACUGCGGGUUCGAGGCCCGUACGGAACG [U2A G6C C29A U59G], the yeast fitness turned out to be 0.603. With GAUCCGUUGGCGUAAUGGUAACGCGUCUCCGUCCUAAGCAGGAGACUGUGGGUUCGAGUGCCGUACGGAACG [U2A C31G G39C A42G C49U C60G], the yeast fitness was at most 0.5.

Consider GAUCCAUUGGUGUAAUGGUAACGCGUCUCCGUCCUAAGGAGAAGACUGCGGGUUCGAGUCCCGUACGGUACG [U2A G6A C11U C31G A69U], for which the yeast fitness was at most 0.5. With GAUCCGUUGGCGUAAUGGUAAGGCGUCUCCCUCCUAAGGAGAAGACUGCGGGUUCGAGUCCUCUACGGAACG [U2A C22G C62U G63C], the yeast fitness is at most 0.5. For the variant GAUCCGUUAGUGUAAUGGUAACGCGUCUCCCUCCUAAGGAGAAGACUGCGCGUUUGAGUCCCGUACGGCUCG [U2A G9A C11U G51C C55U A69C A70U], the yeast fitness is at most 0.5. Consider GAUCCAUUGGCGUAAUGGUAACGCGUCUCCCUCCUAAGGAGAAGACUGCGGGUUCGAGUCCCGUACGGAACG [U2A G6A], for which the yeast fitness is 0.775. In the case of GAUCCGUUGGCGUAAUGGUAACGCGUCUCCCUCCUAAGGAGAAGAAUGCGGGUUCGAAUCCCGUACGGAACG [U2A C46A G58A], the yeast fitness is 0.622. As for GAUCCGUUAGCGUAAUGGUAACGCGUCUCCCUCCUAAGGAGAAGACUGCGGGUUCGAGUCCCGUACGGACCG [U2A G9A A70C], the yeast fitness is 0.568. GAUCCGUUGGCGUAAUGGUAACGCGUCUCCGUCCUAAGGAGAAGACUGCGGGUUCGAGUCCCGUACGGAACG [U2A C31G]: the yeast fitness is 0.864. Take GAUCCGUUGGCGUAAUGGUAACGCGUCUCCUUCCUAAGGAGAAGACUGCGGGUUCGAGUCCCGUACGGAACG [U2A C31U]: the yeast fitness was 0.921.

Regarding GAUCCGUUGGCGUAAUGGUAACGCGUCUCCAUCCUAAGGAGAAGACUGCGGGUUCGAGUCCCGUACGGAACG [U2A C31A], the yeast fitness stood at 0.815. In the case of GAUCCGUUGACGUAAUGGUUAGGCGUCUCCCUCCUAAGGAGAACACUGCGGGUUCGAGUCGCGUACGGAACG [U2A G10A A20U C22G G44C C61G], the yeast fitness worked out at 0.502. Regarding GAUCCGUUGGCGUAAUGGUAACGCGUUUCCCUCCUCAGGAGAAGACUGCGGGUUCGAGUCCCGUACGGAACG [U2A C27U A36C], the yeast fitness is at most 0.5. Turning to GAUCCGUUGGCGUAAUGGUAACGCGUUUCCCUCCUGAGGAGAAGACUGCGGGUUCGAGUCCCGUACGGAACG [U2A C27U A36G], the yeast fitness came to 0.578. For GAUCCGUUAGCGUAAUGGUCACGUGUCUCCCUCCUAAGGAGAAGACUGCGGGUUCGAGUCCCGUACGGAACG [U2A G9A A20C C24U], the yeast fitness was at most 0.5. GAUCCGUUGGCGUAAUGGUAACGCGUCUCCCUCCUAAGGAGAAGACUGCGGGUUCGAGUCUCGUACGGAACG [U2A C61U]: the yeast fitness came to 0.768. For GAUCCCUUGGCGUAAUGGUAACGCGUCUCCCUCCUAUGGAGAAGACUGCGGGUUCGAGUCCCGUACGGAACG [U2A G6C A37U], the yeast fitness is at most 0.5. In the case of GAUCCGUUAGCGUAAUGGUAACACGUCUGCCUCCUAAGGAGAAGACUGCGGGUUCGAGUCCCGUACGGAACG [U2A G9A G23A C29G], the yeast fitness was at most 0.5.

On to GAUCCGUUGGCGUAAUGGUAACGCGUCUCCUUCCUAUGGAGAAGACUGCGGGUUCGAGUCCCGUACGGAACG [U2A C31U A37U], for which the yeast fitness was at most 0.5.

GAUCCGUUGGCGUAAUGGUAACGCGUCUCCCUCCUAAGGAGAAGACUGCGGGUUCGAGUCCCGUAGGGAACG [U2A C66G]: the yeast fitness was found to be 0.715. As for GAUCCGUUGGCGUAAUGGUAACGCGUCUCCCUCCUAAGGAGAAGACUGCGGGUUCGAGUCCCGUAUGGAACG [U2A C66U], the yeast fitness worked out at 0.739.
